This note sets out measurements from PubChem BioAssay AID2529 (Broad Institute, 2010).

For this assay, the system named is human washed platelets, PMA-induced P-selectin, flow cytometry. Nature of the assay: inhibitors of PMA-stimulated platelet P-selectin exposure, confirmation, selectivity assay, cell-based, fluorescence, flow cytometry, platelets (AID 2529). The conditions noted are these: at 30 µM, stronger effect = higher value. In a few lines: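 test system = platelets | timing = compound pre-treatment 20 min, PMA stimulation 15 min, antibody labeling 20 min | compound = 30 µM single dose | technique = flow cytometry, PE anti-P-selectin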
In general terms: A flow cytometer gives signals particle by particle.

The structures appear in SMILES notation. Active and inactive are the calls of the source.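 How the source made its calls: active means inhibition at 30 µM, averaged over replicates, above 50% in every run; inconclusive means inhibition above 50% in some runs but not others; inactive means inhibition at most 50% in every run.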

As usually defined, the inhibition is the drop in the measured response relative to a control, in per cent. As to `O=C(Nc1cccc(NC(=O)c2ccccc2Cl)c1)c1ccco1`, the inhibition was 17% (inactive). Also, the inhibition (measured here: second run average inhibition) was 8%.
Turning to `CCCC(=O)Nc1cccc(NC(=O)c2ccccc2Br)c1`, the inhibition was 13% (inactive).
